Measured values published in ChEMBL document CHEMBL3769384, “Discovery of Tetrahydropyrazolopyridine as Sphingosine 1-Phosphate Receptor 3 (S1P3)-Sparing S1P1 Agonists Active at Low Oral Doses” (J Med Chem, 2016).

Experiments:
[1] = molecular target: Sphingosine 1-phosphate receptor 5 (Homo sapiens, UniProt Q9H228); assay: Agonist activity at human S1P5 receptor expressed in CHO-K1 cells by aequorin calcium accumulation assay; assay type: functional, cell-based
Procedure, shortened: (§1)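 CHO-K1 aequorin lines revived in DMEM F12 with 10% charcoal-stripped FBS, recovered 30 min at 37°C, then loaded 18-24 h at room temperature in the dark with 5 µM coelenterazine at 2.5x10^6 cells/mL. Cells were added at 1x10^5/well to compound, and flash luminescence was recorded immediately.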

Hepatocyte [2] = assay: Intrinsic clearance in human hepatocytes at 0.5 uM after 2 hrs by LC-MS/MS analysis; assay type: ADME, cell-based
Procedure, shortened: (§2)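 Compound at 0.5 µM incubated with pooled cryopreserved hepatocytes (0.7 million cells/mL) in Williams Medium E at 37°C under CO2/O2. Supernatants analysed by LC-MS/MS. CLi was derived from a first-order rate constant, scaled with 1.2x10^8 cells/g liver (human, rat, mouse) or 2.4x10^8 cells/g liver (dog).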

Cytochrome P450 3A4 [3] = molecular target: T1, Cytochrome P450 3A4 (Homo sapiens, UniProt P08684); assay: Inhibition of human CYP3A4 coexpressed in Escherichia coli with human NADPH reductase using midazolam as substrate at 0.1 to 100 uM by fluorescence assay; assay type: ADME; conditions: TDE = time-dependent effect
[4] = molecular target: Sphingosine 1-phosphate receptor 1 (Homo sapiens, UniProt P21453); assay: Agonist activity at human S1P1 receptor expressed in RH7777 cells by [35S]GTP-gammaS accumulation assay; assay type: cell-based
Procedure, shortened: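 RH7777 S1P1 membranes (1.5 µg/well) precoupled 30 min on ice to WGA SPA beads in 20 mM HEPES, 10 mM MgCl2, 100 mM NaCl, pH 7.4, with 10 µM GDP and 90 µg/mL saponin (final). 0.5 nM [35S]GTPγS final added to compound; plates read immediately by scintillation proximity.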

Cytochrome P450 3A4 [5] = molecular target: T1, Cytochrome P450 3A4; assay: Inhibition of human CYP3A4 by VR metabolism assay; assay type: ADME
[6] = Fraction unbound in human blood after 4 hrs by LC-MS/MS analysis; assay type: ADME, tissue-based
Procedure, shortened: (§3)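 Fresh blood (CD rat, CD1 mouse, Beagle dog, single human donor) spiked at 1000 ng/mL and dialysed against PBS by rapid equilibrium dialysis for 4 h at 37°C. Matrix-matched LC-MS/MS; unbound fraction taken from the buffer/blood peak area ratio.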

Salmonella typhimurium = assay: Mutagenicity in Salmonella typhimurium by Ames test; assay type: toxicity, organism-based; conditions: salmonella enterica subsp. enterica serovar typhimurium
Hepatocyte [7] = assay: Intrinsic clearance in Sprague-Dawley rat hepatocytes at 0.5 uM after 2 hrs by LC-MS/MS analysis; assay type: ADME, cell-based; procedure, shortened: as §2
[8] = molecular target: Sphingosine 1-phosphate receptor 3 (Homo sapiens, UniProt Q99500); assay: Agonist activity at human S1P3 receptor expressed in RBL cells by [35S]GTP-gammaS accumulation assay; assay type: cell-based
Procedure, shortened: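 Sucrose-gradient-purified RBL S1P3 membranes (0.44 µg/well) precoupled 30 min on ice to WGA SPA beads with 2 µg/well saponin in HEPES/MgCl2/NaCl buffer pH 7.4. 5 µM GDP final and 0.3 nM [35S]GTPγS final added, then dispensed onto compound in DMSO. Read by scintillation proximity after 3 h at room temperature.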

[9] = Activation of CYP1A (unknown origin); assay type: ADME; conditions: human
[10] = Fraction unbound in CD rat blood after 4 hrs by LC-MS/MS analysis; assay type: ADME, tissue-based; procedure, shortened: as §3
[11] = Intrinsic clearance in beagle dog hepatocytes at 0.5 uM after 2 hrs by LC-MS/MS analysis; assay type: ADME, cell-based, Canis lupus familiaris, Hepatocyte; procedure, shortened: as §2
[12] = Lipophilicity, log D of the compound at pH 10.5 by chromatography; assay type: physicochemical; conditions: buffer
Cytochrome P450 2D6 = Cytochrome P450 2D6 (Homo sapiens, UniProt P10635); assay: Inhibition of CYP2D6 (unknown origin) coexpressed in Escherichia coli with human NADPH reductase using 4-methylaminomethyl-7-methoyxycoumarin as substrate after 10 mins by fluorescence assay; assay type: ADME
Procedure, shortened: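 Recombinant CYP co-expressed in E. coli with human NADPH reductase, incubated with an isoform-specific pro-fluorescent substrate and compound (nine concentrations, 0.1-100 µM) plus a 0.2 mM NADPH regenerating system for 10 min at 37°C. Fluorescent metabolite formation was monitored.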

[13] = Intrinsic clearance in cynomolgus monkey hepatocytes at 0.5 uM after 2 hrs by LC-MS/MS analysis; assay type: ADME, cell-based, Macaca fascicularis, Hepatocyte
[14] = Passive permeability from apical to basolateral side in MDCK2-MDR1 cells after 90 mins by LC-MS/MS analysis; assay type: ADME, cell-based, Canis lupus familiaris, MDCK-II; conditions: dog, MDCK-MDR1; read-out: permeability
Procedure, shortened: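 MDCKII-MDR1 monolayers used 3-4 days after seeding on inserts. Apical FaSSIF at pH 5.5 or 7.4; basolateral DMEM pH 7.4 with 1% HSA. Both sides contained 2 µM GF120918 and were preincubated 30 min. A→B transport measured in triplicate after 90 min at 37°C with shaking.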

[15] = Fraction unbound in CD1 mouse blood after 4 hrs by LC-MS/MS analysis; assay type: ADME, tissue-based; procedure, shortened: as §3
[16] = Lipophilicity, log D of the compound at pH 2 by chromatography; assay type: physicochemical; conditions: buffer
[17] = Fraction unbound in beagle dog blood after 4 hrs by LC-MS/MS analysis; assay type: ADME, tissue-based, Canis lupus familiaris; procedure, shortened: as §3
Cytochrome P450 3A4 [18] = molecular target: T1, Cytochrome P450 3A4; assay: Inhibition of human CYP3A4 coexpressed in Escherichia coli with human NADPH reductase using nifedipine as substrate at 0.1 to 100 uM by fluorescence assay; assay type: ADME; conditions: TDE = time-dependent effect
[19] = Lipophilicity, log D of the compound at pH 7.4 by chromatography; assay type: physicochemical; conditions: buffer
Rattus norvegicus = assay: Lymphopenia activity in oral dosed Lewis rat
[20] = Oral bioavailability in rat; assay type: ADME, organism-based; conditions: in vivo
Cytochrome P450 3A4 [21] = molecular target: T1, Cytochrome P450 3A4; assay: Inhibition of human CYP3A4 by VG metabolism assay; assay type: ADME
Cytochrome P450 3A4 [22] = molecular target: T1, Cytochrome P450 3A4; assay: Inhibition of human CYP3A4 coexpressed in Escherichia coli with human NADPH reductase using atorvastatin as substrate at 0.1 to 100 uM by fluorescence assay; assay type: ADME; conditions: TDE = time-dependent effect
[23] = molecular target: T2, Sphingosine 1-phosphate receptor 4 (Homo sapiens, UniProt O95977); assay: Agonist activity at human S1P4 receptor expressed in CHO-K1 cells by aequorin calcium accumulation assay; assay type: functional, cell-based; procedure, shortened: as §1
T2 sequence (O95977 whole entry): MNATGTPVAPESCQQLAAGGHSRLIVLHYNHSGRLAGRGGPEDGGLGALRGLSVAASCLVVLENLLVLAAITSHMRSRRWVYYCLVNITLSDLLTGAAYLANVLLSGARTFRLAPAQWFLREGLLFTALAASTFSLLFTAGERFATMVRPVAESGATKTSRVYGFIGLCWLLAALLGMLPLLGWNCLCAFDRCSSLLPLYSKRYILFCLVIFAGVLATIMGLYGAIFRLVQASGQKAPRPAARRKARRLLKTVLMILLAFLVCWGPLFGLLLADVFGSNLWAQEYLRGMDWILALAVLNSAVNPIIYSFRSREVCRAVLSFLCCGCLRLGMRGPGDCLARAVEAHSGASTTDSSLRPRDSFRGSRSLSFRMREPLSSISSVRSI

T1 sequence (P08684 whole entry): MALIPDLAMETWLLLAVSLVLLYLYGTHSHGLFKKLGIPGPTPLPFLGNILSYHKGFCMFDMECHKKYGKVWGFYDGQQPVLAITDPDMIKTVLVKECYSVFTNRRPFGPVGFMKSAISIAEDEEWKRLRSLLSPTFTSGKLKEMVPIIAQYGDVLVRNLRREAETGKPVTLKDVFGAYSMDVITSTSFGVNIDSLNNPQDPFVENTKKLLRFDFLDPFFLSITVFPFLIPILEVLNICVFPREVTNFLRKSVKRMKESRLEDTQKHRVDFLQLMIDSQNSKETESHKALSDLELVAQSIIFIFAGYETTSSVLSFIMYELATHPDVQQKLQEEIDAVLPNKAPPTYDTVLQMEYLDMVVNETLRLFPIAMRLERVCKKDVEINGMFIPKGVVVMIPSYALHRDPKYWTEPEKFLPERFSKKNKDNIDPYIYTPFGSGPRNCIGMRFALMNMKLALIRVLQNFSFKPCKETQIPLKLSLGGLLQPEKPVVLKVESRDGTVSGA
Sequence of Cytochrome P450 2D6 (P10635 whole entry, canonical isoform): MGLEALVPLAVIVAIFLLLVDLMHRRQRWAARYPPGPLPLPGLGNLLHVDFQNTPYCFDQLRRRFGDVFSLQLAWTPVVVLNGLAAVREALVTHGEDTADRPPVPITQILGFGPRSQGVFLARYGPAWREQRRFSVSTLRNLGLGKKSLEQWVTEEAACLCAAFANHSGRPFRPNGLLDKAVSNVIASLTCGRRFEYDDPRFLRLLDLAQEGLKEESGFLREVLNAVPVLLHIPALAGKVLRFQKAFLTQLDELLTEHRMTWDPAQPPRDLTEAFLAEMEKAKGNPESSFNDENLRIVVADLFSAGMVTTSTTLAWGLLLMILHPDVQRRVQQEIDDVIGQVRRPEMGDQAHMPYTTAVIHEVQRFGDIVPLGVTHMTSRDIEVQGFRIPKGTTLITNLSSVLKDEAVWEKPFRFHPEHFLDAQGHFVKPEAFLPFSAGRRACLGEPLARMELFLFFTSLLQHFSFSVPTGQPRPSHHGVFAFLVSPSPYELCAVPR
Sequence of Sphingosine 1-phosphate receptor 1 (P21453 whole entry): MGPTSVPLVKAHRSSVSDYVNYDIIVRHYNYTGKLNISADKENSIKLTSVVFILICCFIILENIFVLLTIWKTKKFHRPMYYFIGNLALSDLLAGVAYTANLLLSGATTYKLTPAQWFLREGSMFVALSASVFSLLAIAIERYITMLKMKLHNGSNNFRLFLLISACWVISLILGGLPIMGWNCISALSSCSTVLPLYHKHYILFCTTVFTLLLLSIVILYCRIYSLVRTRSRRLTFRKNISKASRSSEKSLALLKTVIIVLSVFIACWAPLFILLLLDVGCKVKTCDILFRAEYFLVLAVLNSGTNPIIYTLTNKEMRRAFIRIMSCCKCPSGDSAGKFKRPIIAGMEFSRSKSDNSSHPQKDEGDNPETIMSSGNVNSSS
Sequence of Sphingosine 1-phosphate receptor 3 (Q99500 whole entry): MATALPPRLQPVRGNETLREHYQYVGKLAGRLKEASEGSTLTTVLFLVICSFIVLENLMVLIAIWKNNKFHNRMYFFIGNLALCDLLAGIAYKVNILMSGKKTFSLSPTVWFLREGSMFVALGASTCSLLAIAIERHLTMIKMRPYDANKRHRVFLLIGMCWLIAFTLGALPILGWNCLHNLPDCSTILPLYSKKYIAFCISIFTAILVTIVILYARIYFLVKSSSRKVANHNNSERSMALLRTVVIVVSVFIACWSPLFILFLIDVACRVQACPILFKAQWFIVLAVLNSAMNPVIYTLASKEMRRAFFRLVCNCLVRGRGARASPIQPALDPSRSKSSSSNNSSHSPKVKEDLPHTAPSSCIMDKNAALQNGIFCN
Sequence of Sphingosine 1-phosphate receptor 5 (Q9H228 whole entry): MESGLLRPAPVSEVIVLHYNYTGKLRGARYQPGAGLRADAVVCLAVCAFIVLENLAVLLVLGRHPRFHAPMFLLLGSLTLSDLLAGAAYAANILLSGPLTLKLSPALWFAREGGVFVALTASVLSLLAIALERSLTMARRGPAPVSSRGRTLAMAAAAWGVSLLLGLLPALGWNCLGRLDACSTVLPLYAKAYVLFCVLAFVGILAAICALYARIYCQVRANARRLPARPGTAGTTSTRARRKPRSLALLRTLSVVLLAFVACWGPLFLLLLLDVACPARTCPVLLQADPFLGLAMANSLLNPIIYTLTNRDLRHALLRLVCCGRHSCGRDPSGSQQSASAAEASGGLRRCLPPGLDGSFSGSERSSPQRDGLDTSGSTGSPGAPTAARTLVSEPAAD

For `Cc1c2c(nn1-c1nnc(-c3ccc(OC(C)C)c(Cl)c3)s1)CCN(CCC(=O)O)C2`, the EC50 [1] was 0.0166 µM, the CLH (Hepatocyte [2]) was 1.8 mL/min/g and the “inhibition (INH)” value (Cytochrome P450 3A4 [3]) was “tde”. For the same molecule, the EC50 [4] was 0.00631 µM, the IC50 (Cytochrome P450 3A4 [5]) was greater than 50 µM and the fraction unbound at 4 h [6] was 0.008. The Activity (Salmonella typhimurium) was “Non-toxic”, the CLH (Hepatocyte [7]) was 3.2 mL/min/g and the EC50 [8] was greater than 31.6 µM. The Activity [9] was “Not Active”, the fraction unbound at 4 h [10] was 0.014 and the CLH [11] was 6 mL/min/g. It also gave a chromatographic logD [12] of 1.53, an IC50 (Cytochrome P450 2D6) greater than 50 µM and a CLH [13] of 4.2 mL/min/g. For the same molecule, the Papp A→B at 1.5 h [14] was 147 nm/s, the fraction unbound at 4 h [15] was 0.011 and the chromatographic logD [16] was 1.03. For the same molecule, the fraction unbound at 4 h [17] was 0.011, the “inhibition (INH)” value (Cytochrome P450 3A4 [18]) was “tde” and the chromatographic logD [19] was 3.73. It also gave an IC50 (Rattus norvegicus) of 0.006 µM, a bioavailability [20] of 52% and an IC50 (Cytochrome P450 3A4 [21]) greater than 50 µM. For the same molecule, the “inhibition (INH)” value (Cytochrome P450 3A4 [22]) was “tde” and the EC50 [23] was greater than 39.8 µM.
